# Test results reported in ChEMBL document CHEMBL1130022, “Novel heterocyclic-fused pyridazinones as potent and selective phosphodiesterase IV inhibitors” (J Med Chem, 1997).
# Columns and labels:
# [1] = target: T1, Phosphodiesterase 3 (Homo sapiens, UniProt Q14432+Q13370); assay: Inhibition of guinea pig ventricular Phosphodiesterase 3 at 20 uM; type: protein assay; details: Cavia porcellus, target entry is the homologue from another species
# Procedure, shortened: (§1)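 Guinea pig ventricular PDE III/IV resolved by Mono-Q anion exchange (50–1000 mM sodium acetate gradient, Bis-Tris pH 6.5); isoenzymes characterized by substrate selectivity, Ca2+/calmodulin and selective inhibitors; pools stored -20 °C with 1 g/L BSA. Thompson–Strada assay, cAMP substrate 0.25 μM, duplicates; drugs in DMSO; IC50 by nonlinear regression or % inhibition at stated concentration, n = 3, ±SEM.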
# [2] = target: T2, Phosphodiesterase 4 (Homo sapiens, UniProt P27815+Q08499+Q07343+Q08493); assay: Inhibition of guinea pig ventricular Phosphodiesterase 4; type: protein assay, Cavia porcellus; details: target entry is the homologue from another species
# [3] = target: Phosphodiesterase 4 (Rattus norvegicus) (UniProt P14270+P14646+P14644+P54748); assay: Displacement of [3H]rolipram from rat brain membranes at 10 uM; type: cell membranes; details: Membrane
# [4] = target: T1, Phosphodiesterase 3; assay: Inhibition of guinea pig ventricular Phosphodiesterase 3 at 200 uM; details: Cavia porcellus, target entry is the homologue from another species
# [5] = target: T1, Phosphodiesterase 3; assay: Inhibition of guinea pig ventricular Phosphodiesterase 3; type: protein assay, Cavia porcellus; details: target entry is the homologue from another species
# [6] = target: T2, Phosphodiesterase 4; assay: Inhibition of guinea pig ventricular Phosphodiesterase 4 at 200 uM; type: protein assay; details: Cavia porcellus, target entry is the homologue from another species; procedure, shortened: as §1
Compound,inhibition [1] [%],IC50 [2] [nM],inhibition [3] [%],inhibition [4] [%],IC50 [5] [nM],inhibition [6] [%]
Cc1nnc2c(O)n(Cc3ccccc3)nc(-c3ccccc3)c1-2,,3100,54,60,,
CCOC(=O)c1sc2c(=O)n(CC)nc(-c3ccccc3)c2c1C,,900,,,5900,
CCn1nc(-c2ccccc2)c2c(c1=O)N(C)CC(C#N)=C2C,51,1100,,,,
O=c1c2cccnc2c(-c2cccc(Cl)c2)nn1Cc1ccncc1,,56,,,5100,
CCOC(=O)c1sc2c(=O)n(CC)nc(-c3cccc(Cl)c3)c2c1C,56,800,,,,
CCOC(=O)c1nc2c(O)n(Cc3ccccc3)nc(-c3ccccc3)c-2c1C,33,31000,28,,,

# Other lines, results leading:
inhibition [1] [%],IC50 [2] [nM],inhibition [3] [%],inhibition [4] [%],IC50 [5] [nM],inhibition [6] [%],Compound
35,7400,46,,,,CCn1nc(-c2ccccc2)c2c(C)nn(C)c2c1=O
35,2000,,,,,CCn1nc(-c2ccccc2)c2c(C)nnc-2c1O
20,11000,,,,,CCOC(=O)c1sc2c(=O)n(Cc3ccccc3)nc(-c3ccccc3)c2c1C
,,,,242000,,COc1ccc(C2CNC(=O)C2)cc1OC1CCCC1 (centres undefined) [ROLIPRAM]
30,600,,,,,CCOC(=O)c1nc2c(O)n(CC)nc(-c3ccccc3)c-2c1C
25,1300,,,,,CCOC(=O)c1sc2c(=O)n(CC)nc(-c3cccc([N+](=O)[O-])c3)c2c1C
,,11,30,,45,Cc1nn(C)c2c(=O)n(Cc3ccccc3)nc(-c3ccccc3)c12
